Calls of active or inactive are those of the source. The rule behind the calls is not given here.
Key:
MDCK = experiment: Cytotoxicity against MDCK cells assessed as reduction in cell viability measured after 48 hrs by CellTiter Glo assay; format: cell-based, Canis lupus familiaris; details: dog
Summary of the method: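 MDCK cells were incubated with compound under the conditions of the 48 h replication assay. Cytotoxicity was read with the CellTiter-Glo ATP viability assay. Follow-up viability testing used 5, 10, 50 and 100 μM.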

[1] = Cytotoxicity against MDCK cells assessed as reduction in cell viability measured on day 5 by Celltiter-Glo luminescence assay; format: cell-based, Canis lupus familiaris; details: dog, MDCK cells
Summary of the method: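 MDCK cells were infected with seasonal influenza A strains through NIAID resources and scored for protection from virus-induced cell death. Compounds were tested at four concentrations (0.8, 4, 20, 100 μM). EC50/EC90 (reduction of viral cell death) and CC50 (reduction of cell viability) were derived in μM, and SI50 = CC50/EC50.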

Influenza B virus = experiment: Antiviral activity against Influenza B virus (B/Brisbane/60/2008) infected in MDCK cells assessed as reduction in virus-induced cytopathic effect measured on day 5 by Celltiter-Glo luminescence assay; format: functional, organism-based
Saccharomyces cerevisiae = experiment: Effect on growth of Yeast 9526-6-2 harboring pYES at 50 uM measured up to 60 hrs; format: organism-based; details: in vivo
Summary of the method: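 Control yeast carrying empty pYES and NS1-expressing NS1-pYES strain grown with DMSO or compound at 50 μM. Growth measured as OD600 at 22, 42 and 60 h.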

[2] = target: Non-structural protein 1 (Influenza A virus (strain A/Puerto Rico/8/1934 H1N1)) (UniProt P03496); experiment: Inhibition of Influenza A virus A/PR/8/34 (H1N1) NS1 expressed in 293 cells assessed as increase in poly(I:C)-induced IFN-beta reporter activity treated 16 hrs […] measured after 24 hrs by luciferase reporter gene assay; format: cell-based; details: Influenza A virus (A/Puerto Rico/8/1934(H1N1))
Non-structural protein 1 (Influenza A virus (strain A/Puerto Rico/8/1934 H1N1)), sequence (P03496 whole entry): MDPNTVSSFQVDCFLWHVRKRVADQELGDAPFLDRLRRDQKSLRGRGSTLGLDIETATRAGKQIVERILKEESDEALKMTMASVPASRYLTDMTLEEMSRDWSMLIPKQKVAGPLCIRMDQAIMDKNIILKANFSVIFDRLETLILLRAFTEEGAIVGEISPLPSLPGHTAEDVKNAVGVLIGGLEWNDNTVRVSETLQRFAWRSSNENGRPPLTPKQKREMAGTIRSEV
Summary of the method: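 293 cells co-transfected with a human IFN-β promoter-driven firefly luciferase reporter and NS1 expression constructs. At 16 h post-transfection, poly(I:C) 50 μg/mL plus compound (20 μM) or 1% DMSO added for a further 24 h; luciferase read by luminometer. Untransfected cells serve as baseline.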

[3] = target: Luciferin 4-monooxygenase (Photinus pyralis) (UniProt P08659); experiment: Effect on firefly luciferase activity expressed in 293 cells at 50 uM by luminescence assay; format: cell-based
Luciferin 4-monooxygenase (Photinus pyralis), sequence (P08659 whole entry): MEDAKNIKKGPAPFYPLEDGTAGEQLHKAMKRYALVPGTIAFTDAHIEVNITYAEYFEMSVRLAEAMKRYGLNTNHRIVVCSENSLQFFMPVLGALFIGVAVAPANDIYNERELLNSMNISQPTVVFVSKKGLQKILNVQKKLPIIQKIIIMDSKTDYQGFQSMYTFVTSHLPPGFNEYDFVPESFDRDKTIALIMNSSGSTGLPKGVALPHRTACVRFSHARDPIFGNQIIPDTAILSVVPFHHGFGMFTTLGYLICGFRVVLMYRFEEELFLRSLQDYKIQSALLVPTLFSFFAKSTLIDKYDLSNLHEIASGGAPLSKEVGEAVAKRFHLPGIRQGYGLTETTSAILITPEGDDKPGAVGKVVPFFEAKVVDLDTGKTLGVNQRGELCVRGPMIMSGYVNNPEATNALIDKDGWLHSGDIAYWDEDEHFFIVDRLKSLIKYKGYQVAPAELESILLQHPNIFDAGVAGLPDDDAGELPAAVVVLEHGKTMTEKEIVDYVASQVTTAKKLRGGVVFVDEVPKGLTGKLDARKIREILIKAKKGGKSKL

[4] = Aqueous kinetic solubility of the compound; format: physicochemical; details: buffer
[5] = Stability of the compound in mouse liver microsomes assessed as parent compound remaining measured immediately; format: ADME, Microsome; details: read-out: Stability
Summary of the method: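 Mouse liver microsomes; percent parent compound remaining measured at 0, 15 and 30 min.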

Influenza A virus = experiment: Antiviral activity against Influenza A virus A/PR/8/34 (H1N1) infected in MDCK cells assessed as 3-log reduction in virus titer measured after 48 hrs by hemagglutination assay; format: functional, A/Puerto Rico/8/1934(H1N1)
Summary of the method: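 MDCK cells were infected with A/PR/8/34 (H1N1) at MOI 0.1 and incubated with compound for 48 h. Supernatant virus was then quantified by hemagglutination assay and standard TCID50 analysis. The single-concentration screen used 10 μM and reports fold reduction in titer. Dose-response runs used triplicate cultures, with percent titer decrease back-calculated from TCID50.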

[6] = Apparent permeability across basolateral to apical side in human Caco2 cells measured after 2 hrs in presence of 3% BSA; format: ADME, cell-based; details: caco-2, 2 h
Summary of the method: (§1)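 Permeability was measured across Caco-2 monolayers in both directions, apical to basolateral and basolateral to apical. […] Runs were done with and without 3% BSA, and mass recovery (%) was reported for each direction. Efflux ratio = Papp B→A / Papp A→B.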

[7] = Apparent permeability across apical to basolateral side in human Caco2 cells assessed as drug recovery; format: ADME, cell-based; details: caco-2; summary of the method: as §1
[8] = Apparent permeability across apical to basolateral side in human Caco2 cells assessed as drug recovery in presence of 3% BSA; format: ADME, cell-based; details: caco-2; summary of the method: as §1
[9] = Tmax in C57BL/6 mouse liver at 30 mg/kg, ip; format: ADME, organism-based
Summary of the method: (§2)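 Male C57BL/6 mice, single intraperitoneal 30 mg/kg dose, N=3. Plasma, liver and lung concentrations followed over time to give concentration-time profiles, from which Tmax, Cmax, terminal t1/2, AUClast and AUCINF were derived.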

[10] = Cmax in C57BL/6 mouse liver at 30 mg/kg, ip; format: ADME, organism-based; parameters: dose 30 mg/kg, route intraperitoneal
Summary of the method: (§3)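 Male C57BL/6 mice received a single intraperitoneal dose of 30 mg/kg (N=3). Compound concentrations were followed over time in plasma, liver and lung. Tmax, Cmax, terminal t1/2, AUClast and AUCINF were derived from the mean concentration-time profiles.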

[11] = AUC (infinity) in C57BL/6 mouse liver at 30 mg/kg, ip; format: ADME, organism-based; parameters: dose 30 mg/kg, time infinity, route intraperitoneal; summary of the method: as §3
[12] = Terminal half life in C57BL/6 mouse lung at 30 mg/kg, ip; format: ADME, organism-based; details: read-out: beta t1/2 (converted); summary of the method: as §2
[13] = AUClast in C57BL/6 mouse lung at 30 mg/kg, ip; format: ADME, organism-based; parameters: dose 30 mg/kg, route intraperitoneal, time 0 - last; summary of the method: as §3
[14] = Drug level in C57BL/6 mouse plasma at 30 mg/kg, ip measured at 0.083 hrs; format: ADME, organism-based; summary of the method: as §3
[15] = Drug level in C57BL/6 mouse plasma at 30 mg/kg, ip measured at 0.5 hrs; format: ADME, organism-based; summary of the method: as §2
[16] = Drug level in C57BL/6 mouse plasma at 30 mg/kg, ip measured at 2 hrs; format: ADME, organism-based; summary of the method: as §2
[17] = Drug level in C57BL/6 mouse plasma at 30 mg/kg, ip measured at 3 hrs; format: ADME, organism-based; summary of the method: as §2
[18] = Drug level in C57BL/6 mouse plasma at 30 mg/kg, ip measured at 4 hrs; format: ADME, organism-based; summary of the method: as §2
[19] = Drug level in C57BL/6 mouse plasma at 30 mg/kg, ip measured at 8 hrs; format: ADME, organism-based; summary of the method: as §2
[20] = Drug level in C57BL/6 mouse plasma at 30 mg/kg, ip measured at 12 hrs; format: ADME, organism-based; summary of the method: as §2
[21] = Drug level in C57BL/6 mouse plasma at 30 mg/kg, ip measured at 24 hrs; format: ADME, organism-based; summary of the method: as §2
[22] = Drug level in C57BL/6 mouse plasma at 30 mg/kg, ip measured at 48 hrs; format: ADME, organism-based; summary of the method: as §2
[23] = Drug level in C57BL/6 mouse liver at 30 mg/kg, ip measured at 0.25 hrs; format: ADME, organism-based; details: in vivo; summary of the method: as §3
[24] = Drug level in C57BL/6 mouse liver at 30 mg/kg, ip measured at 0.5 hrs; format: ADME, organism-based; details: in vivo; summary of the method: as §3
[25] = Drug level in C57BL/6 mouse liver at 30 mg/kg, ip measured at 8 hrs; format: ADME, organism-based; details: in vivo; summary of the method: as §3
[26] = Drug level in C57BL/6 mouse liver at 30 mg/kg, ip measured at 24 hrs; format: ADME, organism-based; details: in vivo; summary of the method: as §3
[27] = Drug level in C57BL/6 mouse liver at 30 mg/kg, ip measured at 48 hrs; format: ADME, organism-based; details: in vivo; summary of the method: as §3
[28] = Drug level in C57BL/6 mouse lung at 30 mg/kg, ip measured at 0.25 hrs; format: ADME, organism-based; details: in vivo; summary of the method: as §3
[29] = Drug level in C57BL/6 mouse lung at 30 mg/kg, ip measured at 2 hrs; format: ADME, organism-based; details: in vivo; summary of the method: as §3
[30] = Drug level in C57BL/6 mouse lung at 30 mg/kg, ip measured at 3 hrs; format: ADME, organism-based; details: in vivo; summary of the method: as §3
[31] = Drug level in C57BL/6 mouse lung at 30 mg/kg, ip measured at 8 hrs; format: ADME, organism-based; details: in vivo; summary of the method: as §3
[32] = Drug level in C57BL/6 mouse lung at 30 mg/kg, ip measured at 24 hrs; format: ADME, organism-based; details: in vivo; summary of the method: as §3

In the case of `COc1cc(-c2ccnc3c2c(C)nn3-c2ccc(C(F)(F)F)cc2)ccc1O`, the Activity (MDCK) is reported as “Non-Toxic”, the CC50 at 5 day [1] is reported as 19.8 to 27.8 µM and the Activity (Influenza B virus) is reported as “inactive”. The Activity (Saccharomyces cerevisiae) was “Non-Toxic”, the inhibition [2] was “Active” and the Activity [3] was “inactive”. It also gave a Kinetic_solubility [4] of 3.1 µM, a remaining at 0 min [5] of 100% and a TCID50 (Influenza A virus) of 1.6 µM. The Papp [6] was 0.27 ×10⁻⁶ cm/s, the Drug recovery [7] was 5% and the Drug recovery [8] was 49%. It also gave a Tmax [9] of 0.25 h, a Cmax [10] of 49600 ng/mL and an AUC(0-inf) [11] of 80300 ng·h/mL. It also gave a half-life [12] of 4.5 h, an AUC(0-t) [13] of 53900 ng·h/mL and a concentration at 0.083 h [14] of 2950 nM. For the same compound, the concentration at 0.5 h [15] was 5760 nM, the concentration at 2 h [16] was 2530 nM and the concentration at 3 h [17] was 1730 nM. The concentration at 4 h [18] was 1200 nM, the concentration at 8 h [19] was 555 nM and the concentration at 12 h [20] was 209 nM. The concentration at 24 h [21] was 20 nM, the concentration at 48 h [22] was 3 nM and the Drug uptake [23] was 124197 nmol/kg. It also gave a Drug uptake [24] of 62599 nmol/kg, a Drug uptake [25] of 5058 nmol/kg and a Drug uptake [26] of 224 nmol/kg. It also gave a Drug uptake [27] of 23 nmol/kg, a Drug uptake [28] of 46490 nmol/kg and a Drug uptake [29] of 16568 nmol/kg. It also gave a Drug uptake [30] of 10951 nmol/kg, a Drug uptake [31] of 3931 nmol/kg and a Drug uptake [32] of 168 nmol/kg.
